Measured values from different studies.
Target: Ephrin type-A receptor 7 (EPHA7, Homo sapiens, UniProt Q15375)

SMILES | effect on | method | tested at | remaining binding
N[C@H]1CCN(c2nccc(-c3cnn4ncccc34)n2)C1 | binding |  | 1 µM | 100%
O=C(Nc1cccnn1)N1CCC(=Cc2cccc(Oc3ccc(C(F)(F)F)cn3)c2)CC1 | cell-free assay | competition with immobilised ligand | 1 µM | 95%
O=C(c1ccc(Nc2ncc(Cl)c(-c3ccc(Cl)s3)n2)cc1)N1CCC(N2CCCC2)CC1 | binding | competition with immobilised ligand | 1 µM | 56%
F[C@@H]1CCN(c2nccc(-c3cnn4ncccc34)n2)C1 | binding |  | 1 µM | 100%
Nc1ncc2c(n1)-c1c([nH]c3ccc(C#CC4CC4)cc13)CCCC2 | binding | competition with immobilised ligand | 1 µM | 100%
CN(C)c1ncc(F)c(-c2cnn3ncccc23)n1 | binding |  | 1 µM | 100%
O=C(Nc1c[nH]nc1C(=O)NC1CCNCC1)c1cc(F)cc(F)c1 | binding | competition with immobilised ligand | 1 µM | 100%
CNC(=O)Nc1ccc2c(c1)[C@@]1(CC2)OC(=O)N(CC(=O)N(Cc2ccc(F)cc2)[C@@H](C)C(F)(F)F)C1=O | cell-free assay | competition with immobilised ligand | 1 µM | 100%
C[C@@H](c1ccc(-n2cnc3c(N)ncnc32)cc1)N1CCc2nn(C)c(Cc3ccccc3)c2C1=O | binding | competition with immobilised ligand | 0.1 µM | 69%
COc1cnc(Nc2cccc(S(N)(=O)=O)c2)nc1N1CCN(c2ccccc2)C(=O)C1 | binding | competition with immobilised ligand | 1 µM | 100%
C[C@@H]1CN(c2cc(-c3nn(C)c4ccc(OC5(C)CC5)cc34)ncn2)C[C@H](C)O1 | cell-free assay | competition with immobilised ligand | 1 µM | 99%
CC1CCCN1c1nccc(-c2cnn3ncccc23)n1 (centres unmarked) | binding |  | 1 µM | 99%
O=C(c1ccc(Nc2nccc(-c3cc4ccccc4s3)n2)cc1)N1CCC(N2CCCC2)CC1 | binding | competition with immobilised ligand | 1 µM | 100%
Cn1cc(Cl)c2c(Oc3c(F)cc(Nc4cc(Cl)nc(N)n4)cc3F)ccnc21 | cell-free assay | competition with immobilised ligand | 0.1 µM | 96%
Cc1cnc(Nc2ccc(C(=O)N3CCC(N4CCCC4)CC3)cc2)nc1-c1cc2ccccc2s1 | binding | competition with immobilised ligand | 1 µM | 67%
CCN1CCN(Cc2ccc(C(=O)Nc3ccc(C)c(Oc4ccc5c(c4)CC(=O)N5)c3)cc2C(F)(F)F)CC1 | binding | competition with immobilised ligand | 1 µM | 89%
N#CC1(c2ccccn2)CCN(Cc2cc(C(=O)N3CCCC3)c(=O)n3ccccc23)CC1 | cell-free assay | competition with immobilised ligand | 1 µM | 100%
Cc1cnn2ncc(-c3ccnc(N(C)C)n3)c2c1 | binding |  | 1 µM | 100%
CN(C)C(=O)Cn1cc(-c2nc(C3(c4ccc(-c5cnc(N)nc5)cc4)CC3)no2)cn1 | cell-free assay | competition with immobilised ligand | 1 µM | 92%
COc1ccnn2ncc(-c3ccnc(N(C)C)n3)c12 | binding |  | 1 µM | 93%
